In ChEMBL document CHEMBL1138485, “Discovery of inducible nitric oxide synthase (iNOS) inhibitor development candidate KD7332, part 1: Identification of a novel, potent, and selective series of quinolinone iNOS dimerization inhibitors that are orally active in rodent pain models” (J Med Chem, 2009) one finds Activity and inhibition data, which are given here for two molecules.

As usually defined, the inhibition is the change of the read-out against control, counted positive when it falls.

The subject of one assay is Mus musculus. Kind of assay: Antinociceptive activity against acetone-induced chronic constriction injury in mouse paw assessed as duration of pain behavior at 100 mg/kg, po pretreated 30 mins before formalin challenge relative to control. As to conditions: in the assay text read “acetone testing” for “formalin challenge”. Type of assay: functional. In a few lines: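 Mice underwent chronic constriction injury surgery (Bennett and Xie) and recovered 1–2 weeks. After 100 mg/kg po dosing 30 min before testing and 1 h acclimation on a wire mesh platform, 100 µL acetone was applied to the injured plantar hindpaw. Flinching, licking and biting were recorded for 1 min, with reduction relative to vehicle.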

Assay [1] has as its target T1, Nitric oxide synthase 3 (Homo sapiens) (UniProt P29474).
T1 sequence (whole entry): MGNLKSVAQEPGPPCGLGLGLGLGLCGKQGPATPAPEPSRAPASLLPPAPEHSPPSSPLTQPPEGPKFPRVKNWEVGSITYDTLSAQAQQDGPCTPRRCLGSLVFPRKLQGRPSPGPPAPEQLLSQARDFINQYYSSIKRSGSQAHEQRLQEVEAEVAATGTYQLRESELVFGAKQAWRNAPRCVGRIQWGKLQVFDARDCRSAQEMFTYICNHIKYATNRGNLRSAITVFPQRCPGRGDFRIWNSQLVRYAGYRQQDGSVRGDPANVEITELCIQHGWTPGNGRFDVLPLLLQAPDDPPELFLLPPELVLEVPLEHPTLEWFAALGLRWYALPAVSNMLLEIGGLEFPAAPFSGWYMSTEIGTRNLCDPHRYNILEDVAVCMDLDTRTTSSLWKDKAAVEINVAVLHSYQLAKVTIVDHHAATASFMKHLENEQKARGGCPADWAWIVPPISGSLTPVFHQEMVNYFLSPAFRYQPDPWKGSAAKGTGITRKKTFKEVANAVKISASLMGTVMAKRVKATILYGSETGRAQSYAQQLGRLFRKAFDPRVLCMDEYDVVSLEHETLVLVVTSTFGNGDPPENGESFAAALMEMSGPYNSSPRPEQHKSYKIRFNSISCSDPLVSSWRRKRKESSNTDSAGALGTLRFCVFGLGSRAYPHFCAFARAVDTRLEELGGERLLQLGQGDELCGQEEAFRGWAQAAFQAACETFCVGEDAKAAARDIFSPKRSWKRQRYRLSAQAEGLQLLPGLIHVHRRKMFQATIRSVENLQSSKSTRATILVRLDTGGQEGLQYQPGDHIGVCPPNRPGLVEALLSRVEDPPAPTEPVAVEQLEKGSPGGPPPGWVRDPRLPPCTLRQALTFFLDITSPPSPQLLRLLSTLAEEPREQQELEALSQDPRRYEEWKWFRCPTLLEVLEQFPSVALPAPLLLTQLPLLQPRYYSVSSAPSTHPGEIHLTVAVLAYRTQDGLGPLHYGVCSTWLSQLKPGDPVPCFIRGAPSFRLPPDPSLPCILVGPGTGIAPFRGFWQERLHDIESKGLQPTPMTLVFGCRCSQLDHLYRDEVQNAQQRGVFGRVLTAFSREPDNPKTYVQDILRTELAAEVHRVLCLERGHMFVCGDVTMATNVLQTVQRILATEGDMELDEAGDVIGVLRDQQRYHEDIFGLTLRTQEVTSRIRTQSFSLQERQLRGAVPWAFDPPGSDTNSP
As to the kind of experiment: Inhibition of human eNOS expressed in HEK293 cells assessed as NO production at 100 uM by transient transfection assay relative to BBS-4. Type of assay: cell-based. The method, boiled down: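 HEK293 cells transiently transfected with human eNOS (15 µg plasmid) or nNOS (10 µg plasmid), Fugene 6 at 3:1 µL:µg, 4 h at 37 °C, 10% CO2. Plated at 5 × 10⁵ cells/mL with compound; SEITU 100 µM final as positive control. After 24 h, activated with A23187 (83 nM final, eNOS) or ionomycin (30 µM final, nNOS). After 18 h more, NO read by DAN fluorescence. Inhibition is relative to the maximal inhibition by the control dimerization inhibitor. 3 runs, 10-point curves, n = 3/point.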

As for `Cc1ncsc1C(=O)N(Cc1cc(=O)[nH]c2c(F)cccc12)c1cccc(Cl)c1`, the Activity with Mus musculus is reported as 45%. In the case of `CC(C)C(=O)N(Cc1cc(=O)[nH]c2c(F)cccc12)c1cccc(Cl)c1`, the inhibition in assay [1] was under 50%.
